# Shown are actives, neighbours in structure and some others; about 2.5% of the full set was active somewhere.
# HTR2A ag: mouse HTR2A agonism via beta-arrestin recruitment. P35363. CHO-K1 mHTR2A beta-arrestin complementation, luminescence; percent of 30 µM serotonin response. activation, % at 7.6 µM. AID 624169. 360,000 tested, 0.66% active;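 active = activation above a run cutoff, the mean activation of all tested compounds plus 3 SD, cut at about 14% in these data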
# Target sequence (P35363 whole entry, looked up): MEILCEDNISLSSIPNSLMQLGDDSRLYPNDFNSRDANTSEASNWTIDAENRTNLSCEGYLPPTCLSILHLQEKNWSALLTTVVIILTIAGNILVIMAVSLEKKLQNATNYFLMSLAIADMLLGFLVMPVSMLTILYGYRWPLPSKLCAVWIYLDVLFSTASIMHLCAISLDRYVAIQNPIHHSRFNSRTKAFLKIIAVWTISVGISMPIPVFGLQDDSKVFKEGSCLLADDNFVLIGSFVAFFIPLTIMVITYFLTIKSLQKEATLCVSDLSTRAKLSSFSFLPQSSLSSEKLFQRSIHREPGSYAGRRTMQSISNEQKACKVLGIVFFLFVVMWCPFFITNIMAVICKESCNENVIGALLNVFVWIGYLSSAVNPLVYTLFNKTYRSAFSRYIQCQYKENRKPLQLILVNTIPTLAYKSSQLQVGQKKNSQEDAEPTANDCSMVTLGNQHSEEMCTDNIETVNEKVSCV
# IMP-1 inhibitor: inhibitors of Pseudomonas aeruginosa IMP-1 metallo-beta-lactamase | purified IMP-1, nitrocefin hydrolysis, epi-absorbance fluorescence | inhibition, % at 5.6 µM | 290,000 tested, 0.45% active;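 active = inhibition above the mean plus 3 SD of all compounds in the same screening run, cut at about 4.5% in these data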
#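 System: purified IMP-1; amount: IMP-1 0.2 nM before substrate addition; compound: single dose, 5.6 µM; times: 25 °C, 15 min preincubation, 25 min reaction; signal: Epi-absorbance via hydrolysed-nitrocefin quenching of white-plate fluorescence, 480/530 nm, EDTA stop; benchmarks: DMSO with and without IMP-1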
# dFosB activator: enhances mouse delta FosB homodimer DNA binding | P13346 | purified delta FosB, TAMRA-CDK5 oligo fluorescence polarization; percent of positive-control signal above neutral wells | activation, % at 25 µM | 340,000 tested, 0.99% active;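 active = mean activation above about 17%, with every replicate also reaching it, limit read from the data, passing the limit was not always enough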
# VIM-2 inh: blocks Pseudomonas aeruginosa VIM-2 metallo-beta-lactamase; purified VIM-2, nitrocefin hydrolysis, epi-absorbance fluorescence; inhibition, % at 5.6 µM; 290,000 tested, 0.89% active; AID 1527;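 active = inhibition above the mean of all tested compounds plus 3 SD, cutoff set per screening run, cut at about 7.5% in these data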;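 also: red hydrolysis product quenches plate fluorescence so inhibitors raise well fluorescence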
# Numbers stand for hits; . = inactive; / = not tested or not shown.
SMILES,HTR2A ag,IMP-1 inhibitor,dFosB activator,VIM-2 inh
COc1cc(CNCCO)ccc1OCCc1ccccc1,.,.,.,.
CC(C)CCNC(=O)NC(=O)COc1ccccc1C#N,.,5.4,.,.
O=C(CSc1nnc(C2CC2)n1Cc1ccccc1)c1ccc(S(=O)(=O)N2CCOCC2)cc1,.,.,.,22.7
CC(=O)Nc1ccc(-c2ccnc3c2CC(C)(C(=O)NCc2ccc(F)c(F)c2)O3)cc1 (stereo not drawn),.,/,/,/
Cc1ccsc1C(=O)OCC(=O)N1C(C)CCCC1C (stereo not drawn),.,/,.,/
O=C(CCS(=O)(=O)c1ccc(Br)cc1)NCc1ccc(F)cc1,.,28.0,.,.
Cc1ccc(S(=O)(=O)c2nc(Nc3ccccc3C#N)sc2Cl)cc1,.,.,.,.
Cc1ncc(CO)c(/C=N/NC(=O)c2cc(O)c(O)c(O)c2)c1O,/,24.1,/,.
O=Cc1cc(N=Nc2ccccc2Cl)ccc1O,.,9.7,.,.
CN1C(=S)NC(C)(C)CC1(C)c1ccc(O)cc1O (stereo not drawn),.,.,.,8.3
Nc1[nH]c(C(=O)c2ccccc2)c(-c2ccccc2C(F)(F)F)c1C(=O)NCc1cccc2ccccc12,.,/,/,/
O=C(O)c1cccc(N2C(=O)c3cccc(Oc4ccc(Cl)cc4)c3C2=O)c1,.,19.6,.,.
O=C(NNC(=O)c1ccc(Br)s1)c1csc(N2CCOCC2)n1,.,/,61.1,/
C#CCOCCOCCOCCNc1nc(N2CCN(C(=O)[C@H]([C@@H](C)CC)n3cc([C@@H](N)CO)nn3)CC2)nc(N2CCN(C(=O)[C@H](CCCCN)n3cc([C@@H](N)C(C)CC)nn3)CC2)n1 (stereo partly drawn),.,13.8,.,.
COC(=O)C(NC(=O)CCc1c(C)nc2c(c(C)nn2-c2ccccc2)c1C)C(C)C (stereo not drawn),.,4.6,.,.
CC1CCN(CCC(=O)N/N=C/c2ccc([N+](=O)[O-])cc2)CC1,.,.,.,.
Oc1ccc(/C=N/Nc2ccnc3cc(Cl)ccc23)c(O)c1O,.,.,19.3,.
COCCn1c(C)cc(C(=O)CSc2nncn2-c2ccccc2)c1C,.,5.0,.,.
O=C(CCCCCN1C(=O)c2ccccc2C1=O)Nc1ccc(C(=O)O)cc1,.,.,.,.
Cc1ccc(-c2cc(C(F)(F)F)n3nc(C(=O)N4CCN5CCCC5C4)cc3n2)cc1 (stereo not drawn),.,.,.,10.2
C=CCn1c(=O)/c(=C\c2ccccn2)s/c1=C(/C#N)C(=O)NCC1CCCO1 (stereo not drawn),.,.,.,.
O=C(Nc1ccc2oc(-c3ccccc3Cl)nc2c1)c1cncc(Br)c1,.,.,64.0,.
O=C1NN(c2ccccc2)C(=O)/C1=C\c1ccccc1OCC(=O)N1CCOCC1,.,4.5,.,.
c1ccc(COc2cccc(-c3cc4nc(NCc5ccc6c(c5)OCO6)ccn4n3)c2)cc1,.,/,/,/
CCc1ccc(/C(C)=N/NS(=O)(=O)c2ccc(OC)cc2)s1,.,.,.,.
SMILES,HTR2A ag,IMP-1 inhibitor,dFosB activator,VIM-2 inh
S=C(NCCc1ccccc1)N1CCC2CC1c1cc(-c3ccc4c(c3)OCO4)ccc12 (stereo not drawn),.,/,/,/
COc1ccc(OCc2nc(N)nc(Nc3ccccc3OC)n2)cc1,.,5.4,.,.
CCOC(=O)C1CCCN(c2nc(C)nc3c2oc2ccccc23)C1 (stereo not drawn),.,.,.,10.4
COc1ccc(C(=O)c2coc3c2C(=O)C(=O)c2ccccc2-3)cc1,.,12.0,.,.
Cc1nnsc1SCCNC(=O)Nc1ccc(Cl)cc1,.,.,.,.
COc1ccccc1N1CCN(C(=O)c2ccc(Cn3c(=O)[nH]c4ccsc4c3=O)cc2)CC1,.,.,.,.
O=C(Nc1cc(C(F)(F)F)ccc1N1CCOCC1)C1Cc2ccccc2CN1C(=O)c1ccco1 (stereo not drawn),.,5.6,.,.
O=C(O)c1cc(O)c2c(c1)C(=O)c1cccc(O)c1C2=O,.,4.6,.,.
COc1cc(Cl)c(S(=O)(=O)N2CC(C)OC(C)C2)cc1Cl (stereo not drawn),.,.,.,.
Clc1ccc2c(NCCNC3CCCCC3)ccnc2c1,.,/,45.0,/
C(=C\c1ccco1)/C1=NN(c2ccccc2)C(c2ccco2)C1 (stereo not drawn),.,.,.,.
O=C(Nc1ccc(N2CCCC2)c(Cl)c1)c1ccc(Br)o1,.,.,42.6,.
COc1ccc(NC(=O)CC(CC(=O)O)c2cc(OC)c(OC)c(OC)c2)cc1 (stereo not drawn),.,.,.,.
O=C(O)c1ccc(N2C(=O)c3cccc(Oc4ccc(Cl)cc4)c3C2=O)cc1,.,17.4,.,.
CCOC(=O)C1CCN(c2nc(C)nc3c2oc2ccccc23)CC1,.,/,.,/
CCOc1ccc(-n2cc(C(=O)NC(C)C)c3cc(OC)c(OC)cc3c2=O)cc1,.,.,.,.
CC1(/[N+]([O-])=C/c2ccc(Cl)cc2Cl)CCCCC1=O (stereo not drawn),.,.,.,.
CCOc1ccc(NC(=O)CNC(=O)c2nn(-c3ccc(OC)cc3)c(=O)c3ccccc23)cc1,.,.,.,.
COc1ccc(NS(=O)(=O)c2cccc(C(=O)OCC(=O)N3CCN(c4ccc(OC)cc4)CC3)c2)cc1,.,/,.,/
Cc1ccc(NC(=O)COc2ccc(Br)cc2CO)cc1S(=O)(=O)N1CCOCC1,.,/,.,/
COc1ccc(C(=O)C[n+]2cccc3cc(C)ccc32)cc1,.,5.9,.,.
CCOC(=O)c1c(C)n(C)c2ccc(OCC(O)CNCCc3ccccc3)cc12 (stereo not drawn),.,.,.,9.7
NS(=O)(=O)c1ccc(-n2nc(C(=O)O)cc2-c2ccc(Cl)cc2)cc1,.,.,.,.
O=C1/C(=C\c2ccco2)SC(=S)N1C1CCS(=O)(=O)C1 (stereo not drawn),.,7.3,/,.
Cc1ccc(C2=NN(C(=O)CCl)C(c3ccco3)C2)o1 (stereo not drawn),.,.,.,.
SMILES,HTR2A ag,IMP-1 inhibitor,dFosB activator,VIM-2 inh
CCCNc1c(NS(=O)(=O)c2ccc(C)c(C)c2)c(=O)oc2ccccc12,.,.,.,.
COc1ccc(C(=O)NC(=S)Nc2cccc3cc(O)ccc23)cc1OC,.,4.5,.,.
COc1ccccc1C(=O)NCCC(=O)NCC(C)(C)N1CCOCC1,17.4,.,.,.
CC1=NN(C(=O)c2ccc(C)o2)C(O)(c2ccccc2)C1 (stereo not drawn),.,45.6,.,.
CC(CCCN1CCCC1)Nc1ccnc2cc(Cl)ccc12 (stereo not drawn),.,/,41.5,/
Cc1ccc(NC(=O)COC(=O)/C=C/c2cccs2)c(C)c1,.,.,.,.
Fc1ccc(N2CCN(Cc3c[nH]c4ccccc34)CC2)cc1,/,.,/,.
O=Cc1cc(N=Nc2cccc(C(=O)O)c2)ccc1O,.,12.9,.,.
Brc1ccc(-c2ccc(/C=N/Nc3nc4ccccc4[nH]3)o2)cc1,.,.,38.9,.
O=C1/C(=C/c2ccco2)SC(=S)N1CC1CCCO1 (stereo not drawn),.,5.4,.,.
O=C(COC(=O)c1ccc(O)cc1)Nc1ccc(Cl)cc1,/,.,/,.
Cc1cc(C(=O)Nc2c(F)cc(F)cc2Br)n(-c2ccccc2)n1,.,.,.,.
COc1cc(-c2cc(C(=O)Nc3ccc(O)cc3)c3ccccc3n2)cc(OC)c1OC,.,.,.,.
COc1ccc(C(=O)Nc2ccccc2C(=O)NC2CC2)c(OC)c1OC,.,/,/,/
COc1ccc(N(CC(=O)NCc2cccs2)S(=O)(=O)c2ccc(F)cc2)cc1,.,/,.,/

# Assay outcomes from PubChem BioAssay.
